Bioassay records as filed in PubChem.
PGC1a acetyl inh: PGC1a acetylation modulation, inhibitor mode. inhibition, % at 15.6 µM. U2OS PGC1a acetylation, AlphaScreen anti-acetyl-lysine; with virally co-expressed GCN5 acetyltransferase. 350,000 tested, 0.17% active;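 active means every replicate shows inhibition of at least 40%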;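 further: 0% = neutral control wells and 100% = positive control wells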
F508del corr: correctors of CFTR F508del function in bronchial epithelial cells; CFBE cells, YFP halide quenching; stimulated with forskolin plus potentiator P3; % fluorescence drop versus neutral controls; activity (quench increase), % at 7.58 µM; 350,000 tested, 0.36% active; AID 720511;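 active means mean added fluorescence quench of at least 8% versus neutral control, with both replicates also reaching 8%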;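 further: cells transiently co-express mutant CFTR-F508del with the halide-sensitive YFP; corrector assay measuring rescue of mutant channel to the surface after 24 h compound exposure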
PAX8 reporter: PAX8 transcriptional activity inhibition; RMG-I TPO-luciferase reporter, SteadyGlo, 24 h; inhibition, % at 12.6 µM; 360,000 tested, 1.2% active; AID 652154;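 active means mean replicate inhibition at least 60% with every replicate also reaching 60%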;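 further: luciferase light reporting Pax8 driven TPO promoter activity; plate controls were median of neutral control wells for no effect and mitoxantrone controls for full effect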
Env fusion inh: HIV envelope-mediated fusion inhibition; HeLa-JRFL Env/CEM21 cell fusion, luciferase; inhibition, % at 12.3 µM; AID 651610; 360,000 tested, 1.1% active;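 active means mean replicate inhibition score of at least 50 and every replicate individually at or above 50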;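 further: 0% = plate neutral controls and 100% = maraviroc near 300 nM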
EWS-Fli block: EWS/Fli transcriptional activity inhibition. A673 NR0B1-luciferase reporter, viability-normalised. inhibition, % at 12.6 µM. 350,000 tested, 0.67% active;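 active means mean inhibition of at least 50% after viability correction, with every replicate also passing that limit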;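 further: firefly luciferase signal divided by Alamar Blue viability fluorescence both relative to DMSO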
FN deposit inh: fibronectin deposition inhibition; AH1F fibroblasts, Alexa488-fibronectin deposition fluorescence, overnight; 350,000 tested, 0.086% active; inhibition, % at 12.6 µM;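 active means mean inhibition across replicates of 30% or more, regardless of how many single replicates reach that level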;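 further: positive control wells lacked labelled fibronectin entirely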
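Material: AH1F fibroblasts assembling fluorescent fibronectin matrix; amount: 10000 AH1F cells/well; medium: DMEM, 2% serum; reagent: Alexa488-fibronectin, 24 nM final in well; dosing: single compound dose, delivered by pin transfer; incubation: 1 h adhesion, overnight exposure; detection: fluorescence after three HBSS washes, excitation 485 nm, emission 525 nm; measure: fibronectin deposition inhibition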
An asterisk follows results filed as active; [ ] = dose if it differs, or a comment. Shown are actives, neighbours in structure and some others; about 2.3% of the full set was active somewhere.

How did C[C@@H]1CCCCO[C@@H](CN(C)S(=O)(=O)c2cccs2)[C@H](C)CN([C@@H](C)CO)C(=O)c2cc(NS(=O)(=O)c3ccc(Cl)cc3)ccc2O1 do in these assays?
PGC1a acetyl inh: -13; F508del corr: 1; PAX8 reporter: 70*; Env fusion inh: 11[16.7 µM]; EWS-Fli block: -2; FN deposit inh: -6

Results for O=C1NC[C@H](c2ccccc2)OC(=O)[C@@H](Cc2ccc(F)cc2)C/C=C\C[C@H]1CC(=O)N(CCO)Cc1ccccc1 ?
PGC1a acetyl inh: 3; F508del corr: 4; PAX8 reporter: 86*; Env fusion inh: -36; EWS-Fli block: 19; FN deposit inh: -8

What do the screens show for `CNC[C@H]1Oc2cc(C#CC3CCCCC3)ccc2S(=O)(=O)N([C@H](C)CO)C[C@@H]1C`?
PGC1a acetyl inh: -3; F508del corr: 1; PAX8 reporter: 28; Env fusion inh: 8[16.7 µM]; EWS-Fli block: 15; FN deposit inh: -3

Results for Clc1ccc2c(c1)C(C1=NCCN1)c1ccccc1CS2 (stereo not drawn) ?
PAX8 reporter: 20; Env fusion inh: 113*; FN deposit inh: 6

How did CCOCCC(=O)Nc1ccc2c(c1)c(=O)n(C)n2C/C=C/c1ccccc1 do in these assays?
PGC1a acetyl inh: -27; F508del corr: 1; PAX8 reporter: 20; Env fusion inh: -19; EWS-Fli block: 60*; FN deposit inh: 0

Results for COc1ccccc1C1c2ccc3ccccc3c2Oc2ncn(CCN(C)C)c(=N)c21 (stereo not drawn) ?
PGC1a acetyl inh: -58; F508del corr: 1; PAX8 reporter: 21; Env fusion inh: -15; EWS-Fli block: 23; FN deposit inh: 15

How did CC1CN(c2nc3ccccc3nc2SCC(=O)Nc2cccc(C(F)(F)F)c2)CC(C)O1 (stereo not drawn) do in these assays?
PGC1a acetyl inh: -15; F508del corr: -1; PAX8 reporter: 36; Env fusion inh: 64*; EWS-Fli block: 8; FN deposit inh: 12

Results for C[C@H](O)C#Cc1ccc2c(c1)O[C@H](CN(C)C(=O)C1CCCCC1)[C@H](C)CN([C@H](C)CO)S2(=O)=O ?
PGC1a acetyl inh: -7; F508del corr: -2; Env fusion inh: -13[16.7 µM]; EWS-Fli block: -3

How did O=C(Nc1ccc2c(c1)OCO2)N[C@@H]1CC[C@@H](CCNC(=O)C2CCOCC2)O[C@H]1CO do in these assays?
PGC1a acetyl inh: 8; F508del corr: 0; Env fusion inh: -19[16.7 µM]; EWS-Fli block: 1; FN deposit inh: -7

What do the screens show for `C[C@@H]1CN([C@@H](C)CO)C(=O)c2cc(NC(=O)Nc3ccc(C(F)(F)F)cc3)ccc2O[C@@H](C)CCCCO[C@H]1CN(C)Cc1ccncc1`?
PGC1a acetyl inh: -1; F508del corr: 2; PAX8 reporter: 86*; Env fusion inh: 3[16.7 µM]; EWS-Fli block: 14

How did CCCC(=O)NC(NC(=S)Nc1ccc(N=Nc2ccccc2)cc1)C(Cl)(Cl)Cl (stereo not drawn) do in these assays?
F508del corr: 8.6*; PAX8 reporter: 64*; EWS-Fli block: 15; FN deposit inh: -10

What do the screens show for `COc1ccc(N=C2S/C(=C\c3ccc(Cl)c([N+](=O)[O-])c3)C(=O)N2CCN(C)C)cc1`?
PGC1a acetyl inh: -28; F508del corr: 3; PAX8 reporter: 6; Env fusion inh: 0; EWS-Fli block: 64*; FN deposit inh: -3

Results for C[C@@H]1CN([C@@H](C)CO)S(=O)(=O)c2ccc(C#CC3CCCC3)cc2O[C@@H]1CN(C)C(=O)C1CC1 ?
PGC1a acetyl inh: -11; F508del corr: -2; Env fusion inh: -5[16.7 µM]; EWS-Fli block: 18

What do the screens show for `CCC(=O)Nc1ccc2c(c1)C(=O)N(C)C[C@@H](OC)[C@H](C)CN(C(=O)Cc1ccccn1)[C@H](C)CO2`?
PGC1a acetyl inh: 4; F508del corr: 1; PAX8 reporter: -20; EWS-Fli block: -3; FN deposit inh: -5

Results for Cc1ccccc1N=C1SC(CC(=O)Nc2ccc3ccccc3c2)C(=O)N1Cc1ccccn1 (stereo not drawn) ?
PGC1a acetyl inh: 7; PAX8 reporter: 26; Env fusion inh: -4; FN deposit inh: 1

Results for O=C(CCl)N1c2ccccc2CCc2ccccc21 ?
PGC1a acetyl inh: -3; F508del corr: 1; PAX8 reporter: 17; Env fusion inh: -61; EWS-Fli block: 84*; FN deposit inh: 8

What do the screens show for `COCC(=O)Nc1ccc2c(c1)C(=O)N(C)[C@H]1CC[C@H](CC(=O)Nc3cn(C)nc3C)O[C@@H]1CO2`?
FN deposit inh: -1

Results for CCCN(C)C[C@H]1Oc2cc(-c3cccc(OC)c3)ccc2S(=O)(=O)N([C@H](C)CO)C[C@H]1C ?
PGC1a acetyl inh: -17; F508del corr: -4; Env fusion inh: -21[16.7 µM]; EWS-Fli block: 10

How did CCOc1cc2c(cc1O)CCC1C2CCC2(C)C(O)CCC12 (stereo not drawn) do in these assays?
F508del corr: 3; PAX8 reporter: 15; Env fusion inh: -197; EWS-Fli block: 55*; FN deposit inh: 24
